T cruzi inh = blocks replication of Trypanosoma cruzi. T. cruzi beta-gal in NIH3T3, luminescence, 90 h. inhibition, % (concentration not given with the values). 1.4% of 300,000 active;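 active = mean inhibition across valid replicates above about 55%, limit read from the data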;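 note: signal also drops with host cell toxicity which is not excluded here; 0% = plate median of DMSO wells and 100% = zero luminescence signal; higher percent means less beta-gal luminescence so fewer parasites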
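System – NIH/3T3 host cells with β-galactosidase reporter T. cruzi · Doses – single 50 nL compound addition per well in DMSO · Reagent – 5000 T. cruzi trypomastigotes/well · Medium – Low-serum DMEM with 2% FBS · Timing – ≥90 h infection period, 3 h prior cell attachment · Evaluation – parasite load inhibition, % · Technique – GalScreen luminescence, 60 min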
DNA FID counter = displaces DNA intercalator in HCV helicase counter-screen; DNA fluorescent intercalator displacement, fluorescence; inhibition, % at 7.9 µM; 0.17% of 290,000 active; in the data active = inhibition above about 37%;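 note: 0% = vehicle and 100% = reference compound; higher means more ethidium bromide displaced from hairpin DNA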
MEKK2 WT-MEK5 = raises or lowers MEK5 binding to wildtype human MEKK2 PB1 domain; Q9Y2U5; bead flow cytometry, Alexa488-MEK5 binding to MEKK2 WT; actives lie on both sides; binding response (% of control), % at 10 µM; 1.1% of 290,000 active; AID 1531; in the data active = binding response below about 67% or above about 130%
MEKK2 mut-MEK5 = signal of MEK5 binding to mutant human MEKK2 PB1 domain. bead flow cytometry, Alexa488-MEK5 binding to MEKK2 mutant. percent response, % at 10 µM. 0.35% of 290,000 active; in the data active = percent response above about 24%, passing the limit was not always enough
HCV NS3 hel inh = inhibitors of Hepatitis C virus NS3 helicase; 0.56% of 290,000 active; inhibition, % at 10.9 µM; NS3 helicase DNA unwinding, Cy5 molecular beacon fluorescence; AID 1800;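 active = inhibition above the mean of all tested compounds plus 3 SD, set per campaign, cut at about 35% in these data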;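 note: 0% = DMSO wells and 100% = thioflavine S control wells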
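Measured by: Cy5 fluorescence, 0 and 60 min reads / Assay system: NS3 helicase fragment of HCV / Control set: low DMSO, high thioflavine S at 110 µM / Times: 1 h reaction at 25 °C, ATP-initiated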
MEKK3 PB1 HTS = raises or lowers MEK5 binding to the human MEKK3 PB1 domain; binding response (% of control), % at 10 µM; Q99759; bead-based flow cytometry, Alexa488-MEK5 binding to MEKK3; actives lie on both sides; 0 = blocked by unlabeled MEK5, 100 = vehicle; AID 1529; 1.4% of 290,000 active;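 active = binding response more than 3 SD above or below the average of its plate-row segment, actives on both sides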;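 note: Alexa488 bead fluorescence after subtracting the streptavidin-only scavenger bead signal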
Target sequence (Q99759 whole entry, looked up, the tested form may be a part): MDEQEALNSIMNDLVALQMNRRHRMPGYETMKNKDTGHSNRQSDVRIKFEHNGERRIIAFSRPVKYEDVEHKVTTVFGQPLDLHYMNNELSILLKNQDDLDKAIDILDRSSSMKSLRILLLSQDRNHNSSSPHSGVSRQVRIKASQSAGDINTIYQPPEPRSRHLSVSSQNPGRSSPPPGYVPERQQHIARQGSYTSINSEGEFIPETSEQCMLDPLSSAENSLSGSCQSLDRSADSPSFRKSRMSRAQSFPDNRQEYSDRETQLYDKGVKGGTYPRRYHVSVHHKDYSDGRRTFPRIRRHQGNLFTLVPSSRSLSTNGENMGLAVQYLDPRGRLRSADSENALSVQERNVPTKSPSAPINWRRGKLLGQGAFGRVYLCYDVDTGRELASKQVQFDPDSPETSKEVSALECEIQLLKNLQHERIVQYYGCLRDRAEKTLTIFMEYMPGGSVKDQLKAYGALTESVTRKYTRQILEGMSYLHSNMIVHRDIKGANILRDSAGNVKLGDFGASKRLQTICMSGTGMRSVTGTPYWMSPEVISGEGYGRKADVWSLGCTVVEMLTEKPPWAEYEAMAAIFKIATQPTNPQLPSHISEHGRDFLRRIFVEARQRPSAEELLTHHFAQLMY
MEKK2wt confirm = raises or lowers MEK5 binding to wildtype human MEKK2, retest | bead flow cytometry, Alexa488-MEK5 binding to MEKK2 WT; actives lie on both sides | binding response (% of control), % at 10 µM | AID 1892 | 2.4% of 5,900 active | shares compounds with MEKK3 PB1 HTS; in the data active = binding response below about 16% or above about 210%; inactive = in between
MEKK2mut confirm = signal of MEK5 binding to mutant human MEKK2, retest; shares compounds with MEKK3 PB1 HTS; bead flow cytometry, Alexa488-MEK5 binding to MEKK2 mutant; percent response, % at 10 µM; 2% of 5,900 active; in the data active = percent response mostly above about 71%, no sharp cut-off; inactive = mostly below about 38%;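 note: higher means compound restores mutant binding toward wildtype level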
MEKK3 confirm = MEKK3-MEK5 PB1 inhibition, single concentration confirmation; shares compounds with MEKK3 PB1 HTS; bead flow cytometry, Alexa488-MEK5 binding to MEKK3; hits give low values; binding response (% of control), % at 10 µM; 1.8% of 5,900 active; AID 1894;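 active = binding response below 72% of control, or above a set upper limit, though filed actives all read lower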;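 note: 100% = DMSO only wells and 0% = binding blocked by excess unlabeled MEK5; lower values mean stronger disruption of MEK5 binding to MEKK3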
Numbers without * were called inactive; nt = no result shown; [ ] = another dose, or the depositor's remark. An excerpt weighted towards active compounds, which were near 4.1% of everything screened.

SMILES | T cruzi inh | DNA FID counter | MEKK2 WT-MEK5 | MEKK2 mut-MEK5 | HCV NS3 hel inh | MEKK3 PB1 HTS | MEKK2wt confirm | MEKK2mut confirm | MEKK3 confirm
COc1ccccc1CCc1nnc(CCC(=O)NC(C)Cn2nc(C)cc2C)o1 (stereo not drawn) | -2 | -27 | 50 | -18 | 9 | 37*[inhibitor] | 104 | 4 | 107
Cc1nn(CC(=O)c2ccc(Br)s2)c(C)c1[N+](=O)[O-] | -10 | 1 | 50 | -11 | -10 | 46*[inhibitor] | 86 | -11 | 89
CS(=O)(=O)N(CC(=O)N1CCN(Cc2ccccc2)CC1)c1cccc([N+](=O)[O-])c1 | -3 | -9 | 104 | 10 | -1 | 105 | nt | nt | nt
COC(=O)c1cc(S(=O)(=O)N2CCN(c3ccc(OC)cc3)CC2)cn1C | -18 | -31 | 102 | 3 | 1 | 102 | nt | nt | nt
COC(=O)/C(=C/c1ccc2c(c1)c1ccccc1n2C)NC(=O)c1ccccc1 | 31 | -20 | 99 | -1 | -6 | 73*[inhibitor] | 105 | -1 | 105
C=CCC(CC=C)(NC(=O)c1ccccc1C)c1ccccc1 | 10 | -10 | 105 | 4 | -7 | 102 | nt | nt | nt
O=C(CNS(=O)(=O)c1ccc2ccccc2c1)OCC(=O)c1ccc(Br)s1 | -19 | -8 | 94 | -1 | -10 | 98 | nt | nt | nt
CS(=O)(=O)CC(=O)Nc1ccc2nc3n(c(=O)c2c1)CCCCC3 | 1 | 4 | 106 | 4 | -1 | 106 | nt | nt | nt
CN(C(=O)COC(=O)C(Cc1ccccc1)NC(=O)c1ccccc1)c1ccccc1 (stereo not drawn) | -3 | -30 | 106 | 0 | 4 | 134* | 101 | -8 | 98
CN1CCN(CCCNC(=O)c2ccc(/C=C3\Sc4ccccc4N(Cc4ccccc4F)C3=O)cc2)CC1 | 69* | 34 | 167* | 36 | -72 | 97 | 190 | 62 | 110
Cc1cccc(NC(=O)c2ccc(S(=O)(=O)NCc3cccnc3)cc2)c1 | -11 | -16 | 100 | 1 | -2 | 103 | nt | nt | nt
COC(=O)CCC(=O)OC1(C)C(=O)C2=CN(C3CCCC3)C(c3ccc(OC)cc3)=CC2=C(Br)C1=O (stereo not drawn) | 33 | nt | -8.0*[inhibitor] | -23 | nt | 47*[inhibitor] | 88 | 0 | 88
Cc1ccc(NC(=O)CCc2nc3sc4c(c3c(=O)[nH]2)CCCC4)c(Br)c1 | 0 | nt | nt | nt | nt | nt | nt | nt | nt
CSCCC(NC(=O)C1CC1)c1nc2ccccc2[nH]1 (stereo not drawn) | -5 | 0 | 97 | -2 | 1 | 99 | nt | nt | nt
O=C(c1cccc([N+](=O)[O-])c1)N1CCN(c2ncccn2)CC1 | -5 | -4 | 98 | 32* | -10 | 106 | 101 | -4 | 100
COc1ccc(/C=C(/NC(=O)c2ccco2)C(=O)N2CCCC2=O)cc1 | -21 | -3 | 59*[inhibitor] | -26 | 1 | 64*[inhibitor] | 97 | -12 | 94
CCN(CC)C(=O)C(=O)Nc1ccc(F)c(Cl)c1 | -10 | -4 | 88 | -7 | 7 | 75*[inhibitor] | 103 | -1 | 102
O=C(Oc1cccccc1=O)c1ccccc1 | -8 | 1 | 95 | -9 | -5 | 96 | nt | nt | nt
COc1cccc(CNCCc2c[nH]c3ccccc23)c1OCc1ccc(F)cc1 | 49 | 11 | 165* | 39* | -23 | 111 | 131 | 22 | 101
CC1=CC(C)(C)C(C(=O)O)C(C(=O)O)C1 (stereo not drawn) | -4 | -2 | 136* | 10 | -2 | 141* | 112 | 19 | 88
CCCCN(C(=O)c1cccc(S(=O)(=O)N2CCN(C)CC2)c1)c1c(N)n(CCC)c(=O)[nH]c1=O | -4 | nt | nt | nt | nt | nt | nt | nt | nt

High-throughput results from PubChem BioAssay.
